Results: PubChem BioAssay
Values without a mark were called inactive. Results filed as inconclusive are left out. Activity calls are given as the source filed them.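 Rule for the calls, unless noted: active = cell viability at or below a set limit in both duplicate runs, the limit being the all-compound median minus 4 SD (cut at about 23% in these data, passing the limit was not always enough); inconclusive = no clear call, values can overlap the other calls; inactive = the rest.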

How the values were obtained:
[1] = OD615 S. cerevisiae growth inhibition, permissive medium, pilot counter-assay, permissive growth control for S. cerevisiae lifespan shortening project (AID 705;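 active = growth inhibition above 25% in both replicates, a cutoff set 3 SD above the mean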); conditions: OD615, 24 h, at 10 µM, hits give high values
Procedure, shortened: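 assay system = Saccharomyces cerevisiae strain carrying genetically modified DeaD replicative-lifespan system | technique = absorbance (optical density) at 615 nm | buffer or medium = permissive raffinose/galactose medium | timing = cells pre-grown 4 h, then 24 h compound exposure, 30 °C humidified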

[2] = Restrictive medium S. cerevisiae growth inhibition, OD615, pilot screen of yeast lifespan reduction project, restrictive growth control (AID 706;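 active = growth inhibition above a set limit, 3 SD over mean compound inhibition, in both replicates, cut at about 43% in these data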;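 note: modified DeaD lifespan yeast strain shifted to restrictive glucose medium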); conditions: OD615, 48 h, at 10 µM, hits give high values
Procedure, shortened: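 System: modified S. cerevisiae. Buffer or medium: CSMM-D glucose medium. Incubation: 4 h pre-growth plus 48 h compound exposure, 30 °C. Detection: absorbance (optical density) measured at 615 nm.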

[3] = viability gain of MRP-1-high H69AR cells under doxorubicin, pilot screen, MRP-1 activator project, CellTiter-Glo, duplicate (AID 807;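 active = viability increase at or above a cutoff of the median across tested compounds plus 3 SD, cut at about 8.5% in these data, passing the limit was not always enough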;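 note: compound pretreatment 18-22 h then 72 h combined with doxorubicin; 0% = doxorubicin alone and 100% = vehicle without doxorubicin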); conditions: H69AR viability with doxorubicin, CellTiter-Glo luminescence; at 10 µM; hits give high values
[4] = growth suppression of beta-catenin knockout HCT116, pilot screen, human colon tumor cells (AID 823); conditions: CellTiter-Glo, 60 h, at 10 µM, hits give low values;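 note: 0% = wells killed by 20 µM Hyamine and 100% = untreated DMSO cell wells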
[5] = growth suppression of PTEN-deleted HCT116, pilot screen, cell-based, HCT116 clonal line, CellTiter-Glo (AID 824;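 active = viability at or below 27.92% in each of two runs, the all-compound median minus 4 SD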;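 note: 0% = 20 µM Hyamine control and 100% = vehicle cell control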); conditions: 60 h, at 10 µM, hits give low values
[6] = inhibitors of the yeast RAM network, pilot screen, dse1pr::URA3 reporter, 5-FOA selection (AID 869;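 active = inhibition over a set limit, the all-compound mean plus 3 SD, in both replicate runs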;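 note: 0% = DMSO wells with no growth and 100% = 10 µM 1-NA-PP1 with full growth; RAM network block rescues cells from 5-FOA so hits raise OD615 growth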); conditions: S. cerevisiae dse1pr::URA3 5-FOA growth, OD615, 2 d; at 10 µM; hits give high values; strain carries analog-sensitive mutant Cbk1 kinase
[7] = RAM signaling pathway blockade in yeast – S. cerevisiae, Pdr1DBD-CYC8 efflux-inhibited sensitized strain, primary screen (AID 1298;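 active = RAM network inhibition above 8.4% in each of two replicates, 3 SD over the compound average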;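 note: 0% = DMSO untreated cells without growth and 100% = 10 µM 1-NA-PP1 full growth; higher means more yeast growth rescued from 5-FOA killing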); conditions: S. cerevisiae cbk1-as DSE1-URA3 strain, 5-FOA growth OD615, 2 d; at 50 µM; hits give high values

Row | SMILES | growth inhibition [1] | growth inhibition [2] | viability increase [3] | viability [4] | viability [5] | inhibition [6] | RAM network inhibition [7]
1 | CCCCn1c(CCNC(=O)CCC)nc2ccccc21 | -9.84% | 4.55% | -0.74% | 99.1% | 108% | 2.43% | -0.53%
2 | C=C1CC2C=C(NC(C)=O)CC(C1)C2 (configuration not stated) | -18.7% | -12.7% | -0.27% | 98.6% | 95.6% | 1.1% | 4.47%
3 | CC1CCCC(NC(=O)CSc2nnnn2C)C1C (configuration not stated) | -6.17% | -10.1% | 1.61% | 95.5% | 101% | 1.29% | 2.27%
4 | COc1cc(C2NC(=O)N(C)C3=C2C(=O)CCC3)cc(OC)c1OC (configuration not stated) | -3.03% | -17.1% | -0.05% | 104% | 99% | 2.73% | 4.71%
5 | O=C(O)CCSc1nnc(-c2ccccc2)n1-c1ccccc1 | 4.3% | 50.6% (active) | 0.8% | 94.4% | 98.3% | 1.48% | 0.72%
6 | CC1=NC2(CCCc3c2no[n+]3[O-])N(O)C1(C)C (configuration not stated) | 6.66% | 3.75% | -1.89% | 101% | 98.7% | 1.36% | 1.51%
7 | O=C(Cn1cnc2c(nnn2-c2ccccc2)c1=O)N1CCC(Cc2ccccc2)CC1 | 7.29% | 9.16% | -1.56% | 91.4% | 85.3% | 2.19% | 7.33%
8 | CC(Oc1ccc(Cl)cc1Cl)C(=O)Nc1ccncc1 (configuration not stated) | -13.3% | -9.66% | -6.03% | 54.9% | 54.2% | 1.19% | 2.04%
9 | O=C(c1ccc2nc(N3CCCCC3)sc2c1)N1CCN(Cc2ccc3c(c2)OCO3)CC1 | 2.12% | 1.62% | 1.03% | 54.2% | 60.2% | 0.76% | 1.12%
10 | O=C(Oc1ccccc1)N1CCN(c2ccc(F)cc2)CC1 | -11.1% | -5.32% | 1.92% | 95.8% | 85.5% | 0.665% | 5.1%
11 | CCc1cc2c(=O)c(Oc3ccccc3F)c(C)oc2c(CN(C)C)c1O | -5.07% | 9.37% | -7.21% | 95.2% | 89.1% | 3.73% | 6.03%
12 | c1nc(N2CCCCC2)c2[nH]cnc2n1 | -2.33% | -9.23% | -5.39% | 113% | 102% | 1.4% | 2.24%
13 | Cc1nc(N2CCN(C)CC2)c2sc(=S)n(-c3ccccc3)c2n1 | -1.92% | -1.67% | -4.61% | 93.4% | 86.1% | 1.31% | 3.03%
14 | COc1ccccc1NC(=O)c1ccc(N)cc1 | -2% | -2.66% | 0.45% | 105% | 103% | 2.87% | 2.74%
15 | Cn1c(=NC(=O)C2CC2)sc2cccc(F)c21 | -10.3% | 8.25% | -4.82% | 88.3% | 89% | 0.96% | 6.98%
16 | Cc1cc(C)c2c(CC(=O)O)coc2c1 | -5.72% | 10.2% | 0.24% | 93.9% | 105% | 2.03% | 0.98%
17 | COc1ccc(OC)c(N(CC(=O)NCc2ccccn2)S(C)(=O)=O)c1 | -0.79% | -6.94% | -2.27% | 98.1% | 96.3% | 1.44% | 0.46%
18 | CCOC(=O)N1CCN(c2c(N3CCOCC3)c(=O)c2=O)CC1 | 1.49% | -13.2% | 0.58% | 106% | 97.2% | 2.57% | -0.73%

Row | SMILES | growth inhibition [1] | growth inhibition [2] | viability increase [3] | viability [4] | viability [5] | inhibition [6] | RAM network inhibition [7]
19 | CCOCCCNC(=O)Cn1nc(-c2ccccc2)ccc1=O | -19.8% | -7.81% | 1.86% | 105% | 91.7% | 0.165% | -0.58%
20 | Nc1ccccc1-c1nnc(SCc2ccccc2F)[nH]c1=O | -8.6% | 6.34% | 2.02% | 95.9% | 89.9% | 0.695% | 4.24%
21 | COc1ccc(CC2CCOC2=O)cc1 (configuration not stated) | -10.7% | -8.8% | 0.08% | 98% | 93.9% | 1.93% | -0.09%
22 | O=C(NCc1cn2ccccc2n1)c1ccc(Br)o1 | -7.75% | -0.96% | -1.31% | 96.5% | 92.3% | 2.42% | 3.98%
23 | CCC(C)NC(=O)CCS(=O)(=O)c1ccc2c(c1)n(C)c(=O)c(=O)n2C (configuration not stated) | -2.86% | 4.93% | -0.01% | 103% | 99.1% | 3% | 3.76%
24 | CCOC(=O)CNc1c(N2CCN(c3ccccn3)CC2)c(=O)c1=O | 2.94% | 13.8% | -1.12% | 110% | 102% | 1.91% | -0.36%
25 | COc1ccccc1N1CCN(C(=O)c2ccc(Br)s2)CC1 | -10.4% | -6.29% | -1.58% | 87% | 91.1% | 1.69% | 6.83%
26 | CN1CCN(C(=O)c2ccc3c(c2)N(Cc2ccc(Cl)cc2)C(=O)c2ccccc2S3=O)CC1 (configuration not stated) | -0.89% | -13.2% | -4.61% | 80.3% | 83% | 0.215% | 1.3%
27 | Cn1c(SCC(=O)N2CCCCC2)nc2c([nH]c3ccccc32)c1=O | -3.83% | -3.68% | -6.06% | 61.4% | 44% | 2.85% | 4.75%
28 | CCOc1cc(C(=O)NC(C)COC)cc(OCC)c1OCC (configuration not stated) | -4.84% | -8.48% | -2.05% | 104% | 104% | 0.785% | 0.53%
29 | Cc1ccc(C(=O)Nc2ccc(S(=O)(=O)N3CCN(C)CC3)cc2)o1 | -8.11% | -0.785% | -0.32% | 104% | 103% | 1.32% | 3.17%
30 | Cc1ccc(S(=O)(=O)N=C2SCCCS2)cc1 | -3.74% | 6.67% | -2.68% | 99.2% | 99.5% | 1.31% | 2.39%
31 | Cc1cc(C)cc(Nc2cc(C)nc3nc(C)nn23)c1 | -3.56% | 11.6% | -2.41% | 95.9% | 90.8% | 1.87% | -0.26%
32 | CCCC(=O)C1=C(O)C(C(=O)OC)C(C)(C)CC1=Nc1ccncc1 (configuration not stated) | 0.755% | 9.75% | -2.84% | 96.7% | 94.6% | 0.73% | 0.11%
33 | O=C(C1CC1)N1CCc2cc(Br)cc(S(=O)(=O)NCc3ccc4c(c3)OCO4)c21 | -4.48% | -5.21% | -1.52% | 87.1% | 86.1% | 1.23% | 5.72%
34 | CCOC(=O)N1CCC(NC(=O)Cn2cc3c(n2)CCCCC3)CC1 | -5.77% | 5.48% | 1.03% | 108% | 98.6% | -0.43% | 0.41%
35 | O=C1c2ccccc2C(=O)N1CCc1nc2ccccc2c(=O)n1Cc1ccco1 | -8.88% | -1.42% | -3.47% | 89.7% | 88.6% | 1.29% | 1.59%
36 | COc1ccc(NC(=O)CSc2nnc(-c3ccc(C)cc3)n2N)cc1 | -3.98% | -4.99% | 0.54% | 100% | 92.8% | 1.1% | 2.69%
